Rows were chosen to be rich in hits. Some 4.7% of all compounds tested hit in one or more screens of this group.
VIM-2 inhibitor = VIM-2 metallo-beta-lactamase inhibitors, primary screen, biochemical, epi-absorbance readout, Pseudomonas aeruginosa enzyme | purified VIM-2, nitrocefin hydrolysis, epi-absorbance fluorescence | inhibition, % at 5.6 µM | 290,000 compounds, 0.89% hits | AID 1527, 2009;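 active = inhibition above the mean of all tested compounds plus 3 SD, cutoff set per screening run, cut at about 7.5% in these data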;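 note: red hydrolysis product quenches plate fluorescence so inhibitors raise well fluorescence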
IMP-1 inh-1 = IMP-1 metallo-beta-lactamase inhibitors, primary screen, biochemical, epi-absorbance readout, Pseudomonas aeruginosa enzyme | metallo-beta-lactamase IMP-1 (Pseudomonas aeruginosa) | purified IMP-1, nitrocefin hydrolysis, epi-absorbance fluorescence | inhibition, % at 5.6 µM | 290,000 compounds, 0.45% hits | AID 1556, 2009;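 active = inhibition above the mean plus 3 SD of all compounds in the same screening run, cut at about 4.5% in these data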
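System: Purified recombinant IMP-1 metallo-beta-lactamase enzyme | Measured by: Fluorescence quenching readout, ex 480/em 530 nm | Replication: Singlicate | Incubation: 15 min preincubation plus 25 min reaction at 25 °C | Evaluation: Percent inhibition from optical density relative to buffer-blank wells | Benchmarks: DMSO with and without IMP-1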
697 NFkB inh = inhibitors of PMA/ionomycin-induced NF-kB reporter, 697 cells, primary screen, B-cell NF-kB inhibitor project, cell-based, luminescence, uHTS; 697 B-cell NF-kB luciferase reporter, 16 h; inhibition, % at 4 µM; 330,000 compounds, 0.33% hits; in the data active = inhibition above about 35%
Mdm2 MdmX PPI = inhibitors of human Mdm2-MdmX association, primary screen, cell-based, luminescence, split luciferase, SaOS-2, uHTS. Protein Mdm4 (Homo sapiens) + E3 ubiquitin-protein ligase Mdm2 (Homo sapiens), …. SaOS-2 split-luciferase Mdm2/MdmX complementation. inhibition, % at 8 µM. 330,000 compounds, 3% hits. AID 485346, 2010;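 active = inhibition of at least 50% at 8 µM in the primary screen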
Jurkat NFkB inh = inhibitors of induced NF-kB luciferase reporter, primary screen, TCR NF-kB activation inhibitor project, cell-based, luminescence, uHTS | Jurkat, PMA/ionomycin-induced NF-kB luciferase reporter | inhibition, % at 4 µM | 330,000 compounds, 0.53% hits; in the data active = inhibition above about 50%
aSyn 5UTR inh = MLPCN primary screen, SNCA 5' untranslated region; alpha-synuclein 5'UTR reporter, inhibitor activity; inhibition, % (tested at 7.5 µM); 300,000 compounds, 0.82% hits; AID 1813, 2009; in the data active = inhibition above about 60%;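 note: H4 neuroglioblastoma cells stably carrying SNCA 5'UTR luciferase fusion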
IMP-1 inh-2 = IMP-1 metallo-beta-lactamase inhibitors, confirmation, selectivity assay for selective VIM-2 inhibitor project, biochemical, epi-absorbance readout, triplicate. purified IMP-1, nitrocefin hydrolysis, epi-absorbance fluorescence. inhibition, % at 5.6 µM. shares compounds with VIM-2 inhibitor. 1,300 tested, under 10 active; call rule not given here
VIM-2 FRET ctr = VIM-2 inhibitors in FRET format, confirmation, artefact control for selective VIM-2 inhibitor project, biochemical, epi-absorbance artifact exclusion; shares compounds with VIM-2 inhibitor; purified VIM-2, CCF2 FRET substrate hydrolysis; inhibition, % at 5.6 µM; 1,300 compounds, 23% hits; AID 1857, 2009;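 active = inhibition above the mean of all tested compounds plus 3 SD, cut at about 19% in these data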
TEM-1 counter = TEM-1 serine beta-lactamase inhibitors, counter-screen for VIM-2 inhibitor project, biochemical, epi-absorbance, HTS | 1,300 compounds, 3% hits | inhibition, % at 5.6 µM | shares compounds with VIM-2 inhibitor | Purified TEM-1, nitrocefin hydrolysis, epi-absorbance fluorescence | AID 1866, 2009;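 active = inhibition above that campaign's mean inhibition plus 3 SD, cut at about 0.46% in these data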
Target sequence (P62593 whole entry, looked up): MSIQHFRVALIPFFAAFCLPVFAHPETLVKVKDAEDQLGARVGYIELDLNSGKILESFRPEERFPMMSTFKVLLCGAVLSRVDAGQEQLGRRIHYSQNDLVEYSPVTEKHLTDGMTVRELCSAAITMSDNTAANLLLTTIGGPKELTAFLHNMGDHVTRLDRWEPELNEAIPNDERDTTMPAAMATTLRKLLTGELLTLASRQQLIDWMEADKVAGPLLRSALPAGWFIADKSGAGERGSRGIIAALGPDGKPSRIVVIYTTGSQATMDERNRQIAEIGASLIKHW
VIM-2 inh conf = VIM-2 metallo-beta-lactamase inhibitors, confirmation, biochemical, epi-absorbance, hits shared with IMP-1 screen. shares compounds with VIM-2 inhibitor. purified VIM-2, nitrocefin hydrolysis. inhibition, % at 5.6 µM. 1,300 compounds, 96% hits. AID 2187, 2009;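 active = inhibition of the VIM-2 beta-lactamase enzyme above about 11% from the earlier first-round screen, limit read from the data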
Mdm2-MdmX conf = Mdm2-MdmX complex disruptors, retested hits, confirmation, luminescence, single concentration | 10,000 compounds, 55% hits | inhibition, % at 8 µM | shares compounds with Mdm2 MdmX PPI | AID 489028, 2010 | Mdm2-MdmX binding, luminescent assay; in the data active = inhibition above about 40%
FLuc counter = full-length luciferase signal inhibition, confirmation, counter-screen for Mdm2/MdmX interaction inhibitor project, cell-based, single concentration, SaOS-2; shares compounds with Mdm2 MdmX PPI; SaOS-2 full-length luciferase counterscreen, luminescence; inhibition, % at 8 µM; 6,200 compounds, 77% hits; AID 504607, 2011;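 active = mean inhibition at 8 µM reaching about 37%, which flags the compound as non-specific, limit read from the data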;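 note: p53-null SaOS-2 cells with luciferase driven by a doxycycline-inducible promoter; compound on cells about two nights before reading with doxycycline added after day one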
Large screens that a line does not name were inactive (follow-up assays come after a bar, where shown).

CC(=O)Nc1ccc(NC(=O)c2ccco2)cc1	none
CN1CCN(c2ccc(NC(=O)c3ccc(-c4ccc(Cl)cc4)o3)cc2)CC1	VIM-2 inhibitor 28, Mdm2 MdmX PPI 100 | IMP-1 inh-2 inactive | VIM-2 FRET ctr inactive | TEM-1 counter inactive | VIM-2 inh conf 42 | Mdm2-MdmX conf 48 | FLuc counter 77
c1ccc(N2CCN(c3nc(-c4ccccn4)nc4ccccc34)CC2)cc1	VIM-2 inhibitor 42, Mdm2 MdmX PPI 59 | IMP-1 inh-2 inactive | VIM-2 FRET ctr inactive | TEM-1 counter inactive | VIM-2 inh conf 64 | Mdm2-MdmX conf inactive
CCc1c(C)c(C#N)c2nc3ccccc3n2c1NCCN(C)C	none
COc1cc(/C=C/C(C)=O)cc(OC)c1OC	none
CCCCCCCn1c(=N)n(CC(=O)c2ccco2)c2ccccc21	VIM-2 inhibitor 18, Mdm2 MdmX PPI 63 | IMP-1 inh-2 inactive | VIM-2 FRET ctr inactive | TEM-1 counter inactive | VIM-2 inh conf inactive | Mdm2-MdmX conf inactive
Clc1ccc2nc(N3CCNCC3)nc(-c3ccccc3)c2c1	VIM-2 inhibitor 12, Mdm2 MdmX PPI 64 | IMP-1 inh-2 inactive | VIM-2 FRET ctr inactive | TEM-1 counter inactive | VIM-2 inh conf 17 | Mdm2-MdmX conf inactive
ClC(Cl)(Cl)c1nc2ccccc2n2nncc12	VIM-2 inhibitor 24, Mdm2 MdmX PPI 77 | IMP-1 inh-2 inactive | VIM-2 FRET ctr inactive | TEM-1 counter inactive | VIM-2 inh conf 38 | Mdm2-MdmX conf 60 | FLuc counter inactive
Cc1nn(CC(=O)NCCCN2CCC(N3CCCCC3)CC2)c(=O)c2cc(-c3ccccc3)nn12	VIM-2 inhibitor 22, Mdm2 MdmX PPI 95 | IMP-1 inh-2 inactive | VIM-2 FRET ctr inactive | TEM-1 counter inactive | VIM-2 inh conf 37 | Mdm2-MdmX conf 53 | FLuc counter 56
CCN(CCCNC(=O)CCC(=O)N1CCOc2ccccc21)Cc1ccccc1	none
